According to ChEMBL document CHEMBL4229392, “An Efficient Buchwald-Hartwig/Reductive Cyclization for the Scaffold Diversification of Halogenated Phenazines: Potent Antibacterial Targeting, Biofilm Eradication, and Prodrug Exploration” (J Med Chem, 2018):
In brackets after ≈: the same amount, converted by molar mass.

What was measured:
HeLa = experiment: Cytotoxicity against human HeLa cells after 24 hrs by LDH release assy; assay type: cell-based
Method in brief: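 HeLa cells in DMEM with 10% FBS at 37 °C, 5% CO2, dosed at 70-80% confluence with compound diluted in medium at 25, 50 and 100 µM for 24 h. Supernatant mixed with LDH reaction mixture, 30 min at room temperature, stopped, A490 read. Triton X-100 (2% v/v) as maximal-release control, medium only as no-death control, DMSO as vehicle. Three independent experiments.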

[1] = Hemolytic activity in human RBC at 200 uM after 1 hr relative to control; assay type: ADME, cell-based, Erythrocyte; conditions: red blood cells (erythrocytes), read-out: Activity
Method in brief: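 Human RBCs drawn fresh into EDTA were washed three times in Tris-buffered saline (0.01 M Tris, 0.155 M NaCl, pH 7.2). 2% hRBC suspension was added to compound from DMSO stock, final 200 µM, for 1 h at 37 °C, then centrifuged and supernatant OD405 read. Scaled between DMSO (0%) and Triton X (100%). Three independent experiments.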

Enterococcus faecium [2] = experiment: Antibacterial activity against vancomycin-resistant Enterococcus faecium ATCC 700221 after 16 to 18 hrs by broth microdilution method; assay type: functional
Method in brief: (§1)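 CLSI broth microdilution in Lysogeny Broth, eleven two-fold dilutions spanning 0.10–100 µM; ~10^5 cells per well from log-phase culture; DMSO vehicle (top 1% v/v). MIC = lowest concentration preventing growth after 16–18 h at 37 °C, supported by OD600; three independent experiments.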

[3] = Half life in human serum by LC-MS analysis; assay type: ADME, cell-free
Method in brief: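 Human serum pre-warmed to 37 °C, spiked with prodrug from 10 mM DMSO stock plus internal standard, vortexed, then held 1 to 60 min. At each time point, acetonitrile with 0.5% formic acid was added to precipitate proteins. Released active HP was quantified as its ratio to internal standard against standard curves.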

[4] = test system: Staphylococcus epidermidis; experiment: Antibacterial activity against methicillin-resistant Staphylococcus epidermidis ATCC 35984 after 16 to 18 hrs by broth microdilution method; assay type: functional
Staphylococcus aureus [5] = experiment: Antibacterial activity against methicillin-resistant Staphylococcus aureus BAA-1707 after 16 to 18 hrs by broth microdilution method; assay type: functional; method in brief: as §1
[6] = test system: Staphylococcus epidermidis; experiment: Bactericidal activity against methicillin-resistant Staphylococcus epidermidis ATCC 35984 planktonic cells after 24 hrs by calgary biofilm device method; assay type: organism-based
Method in brief: (§2)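 Biofilms grown 24 h at 37 °C on Calgary device pegs from mid-log culture diluted 1,000-fold in TSB + 0.5% glucose; washed pegs challenged 24 h at 37 °C with 2-fold serial dilutions. Challenge medium subcultured into fresh TSBG overnight; MBC = concentration without visible turbidity; at least three independent experiments.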

Staphylococcus aureus [7] = experiment: Induction of biofilm eradication of methicillin-resistant Staphylococcus aureus BAA-1707 after 24 hrs by calgary biofilm device method; assay type: functional
Method in brief: (§3)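 Calgary device: biofilms established 24 h at 37 °C from mid-log culture diluted 1,000-fold in TSBG (0.5% glucose), washed, exposed 24 h to 2-fold serial dilutions, then peg lid moved to fresh TSBG for 24 h recovery. MBEC = lowest concentration giving no turbidity; at least three independent experiments.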

Staphylococcus aureus [8] = experiment: Antibacterial activity against methicillin-resistant Staphylococcus aureus 2 after 16 to 18 hrs by broth microdilution method; assay type: functional; method in brief: as §1
[9] = test system: Staphylococcus epidermidis; experiment: Induction of biofilm eradication of methicillin-resistant Staphylococcus epidermidis ATCC 35984 after 24 hrs by calgary biofilm device method; assay type: functional; method in brief: as §3
Staphylococcus aureus [10] = experiment: Bactericidal activity against methicillin-resistant Staphylococcus aureus BAA-1707 planktonic cells after 24 hrs by calgary biofilm device method; assay type: organism-based; method in brief: as §2
Staphylococcus aureus [11] = experiment: Bactericidal activity against methicillin-resistant Staphylococcus aureus 2 planktonic cells after 24 hrs by calgary biofilm device method; assay type: organism-based; method in brief: as §2
Staphylococcus aureus [12] = experiment: Induction of biofilm eradication of methicillin-resistant Staphylococcus aureus 2 after 24 hrs by calgary biofilm device method; assay type: functional; method in brief: as §3
Enterococcus faecium [13] = experiment: Induction of biofilm eradication of vancomycin-resistant Enterococcus faecium ATCC 700221 after 24 hrs by calgary biofilm device method; assay type: functional; method in brief: as §3
Enterococcus faecium [14] = experiment: Bactericidal activity against vancomycin-resistant Enterococcus faecium ATCC 700221 planktonic cells after 24 hrs by calgary biofilm device method; assay type: organism-based; method in brief: as §2
[15] = test system: Mycobacterium tuberculosis; experiment: Antibacterial activity against Mycobacterium tuberculosis H37Ra ATCC 25177 after 7 days; assay type: functional; conditions: H37Ra ATCC 25177, 168 h
Method in brief: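 M. tuberculosis H37Ra grown two weeks in Middlebrook 7H9, diluted to OD600 0.01; two-fold serial dilutions 0.024–50 µM (streptomycin positive control, 0.16–340 µM); final DMSO 0.5%. Incubated 7 days at 37 °C; MIC = lowest concentration with no growth, OD600 recorded; three independent experiments.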

| Structure (SMILES) | MIC (Enterococcus faecium [2]) | MIC [4] | MIC (Staphylococcus aureus [5]) | MBC [6] | MBC (Staphylococcus aureus [11]) | MBEC (Staphylococcus aureus [12]) | also measured |
| --- | --- | --- | --- | --- | --- | --- | --- |
| O=C(OCCOCCOCCOCCO)OCOc1c(Br)cc(Br)c2nc3ccccc3nc12 | > 100 µM | > 100 µM | > 100 µM | – | – | – | IC50 (HeLa): > 100 µM; hemolysis at 1 h, 200 µM [1]: 2.7%; half-life [3]: 7.3 min |
| CCN(CC)c1ccc2nc3c(O)c(Br)cc(Br)c3nc2c1Br | 0.3 µM (≈ 0.151 µg/mL) | 0.1 µM (≈ 0.0504 µg/mL) | 0.15 µM (≈ 0.0756 µg/mL) | 9.38 µM (≈ 4.73 µg/mL) | – | – | IC50 (HeLa): > 100 µM; MBEC (Staphylococcus aureus [7]): 4.69 µM; MIC (Staphylococcus aureus [8]): 0.3 µM (≈ 0.151 µg/mL); hemolysis at 1 h, 200 µM [1]: ≤ 1%; MBEC [9]: 6.25 µM; MBC (Staphylococcus aureus [10]): 9.38 µM (≈ 4.73 µg/mL) |
| C[C@H]1c2cccc(O)c2C(=O)C2=C(O)[C@]3(O)C(=O)C(C(N)=O)=C(O)[C@@H](N(C)C)[C@@H]3[C@@H](O)[C@@H]21.O [DOXYCYCLINE] | – | – | – | – | 2 µM | 46.9 µM | – |
| NC(=O)c1cnccn1 [PYRAZINAMIDE] | – | – | – | – | > 2000 µM | >2000 µM | – |
| CC(=O)N[C@@H](CS)C(=O)O [ACETYLCYSTEINE] | – | – | – | > 2000 µM | > 2000 µM | >2000 µM | MBEC (Enterococcus faecium [13]): >2000 µM; MBEC [9]: >2000 µM; MBC (Enterococcus faecium [14]): > 2000 µM |
| COCCOCCOCCOC(=O)OCOc1c(Br)cc(Br)c2nc3ccccc3nc12 | > 100 µM | > 100 µM | > 100 µM | – | – | – | hemolysis at 1 h, 200 µM [1]: 1.4%; half-life [3]: 15.8 min |
| CCCc1ccc2nc3c(O)c(Br)cc(Br)c3nc2c1 | 3.13 µM (≈ 1.24 µg/mL) | 0.15 µM (≈ 0.0594 µg/mL) | 0.1 µM (≈ 0.0396 µg/mL) | 25 µM (≈ 9.9 µg/mL) | – | – | IC50 (HeLa): > 50 µM; MBEC (Staphylococcus aureus [7]): 75 µM; hemolysis at 1 h, 200 µM [1]: 2.1%; MBC (Enterococcus faecium [14]): 25 µM (≈ 9.9 µg/mL) |
| N#CC(C#N)=NNc1cccc(Cl)c1 [CARBONYL CYANIDE M-CHLOROPHENYLHYDRAZONE] | – | – | – | 31.3 µM (≈ 6.4 µg/mL) | 31.3 µM (≈ 6.4 µg/mL) | 1000 µM | MBEC [9]: 93.8 µM |
| CCCCCCCCCC(=O)N[C@@H](Cc1c[nH]c2ccccc12)C(=O)N[C@H](CC(N)=O)C(=O)N[C@@H](CC(=O)O)C(=O)N[C@@H]1C(=O)NCC(=O)N[C@@H](CCCN)C(=O)N[C@@H](CC(=O)O)C(=O)N[C@H](C)C(=O)N[C@@H](CC(=O)O)C(=O)NCC(=O)N[C@H](CO)C(=O)N[C@@H]([C@H](C)CC(=O)O)C(=O)N[C@@H](CC(=O)c2ccccc2N)C(=O)O[C@@H]1C [DAPTOMYCIN] | – | – | – | – | 62.5 µM (≈ 101 µg/mL) | – | MBC (Staphylococcus aureus [10]): 125 µM (≈ 203 µg/mL) |
| CN[C@@H]1[C@H](O[C@H]2[C@H](O[C@H]3[C@H](O)[C@@H](O)[C@H](N=C(N)N)[C@@H](O)[C@@H]3N=C(N)N)O[C@@H](C)[C@]2(O)C=O)O[C@@H](CO)[C@H](O)[C@H]1O [STREPTOMYCIN] | – | – | – | – | – | – | MIC [15]: 1.32 µM (≈ 0.768 µg/mL) |
| CCOc1ccc2nc3c(O)c(Br)cc(Br)c3nc2c1 | > 100 µM | 18.8 µM (≈ 7.48 µg/mL) | > 100 µM | – | – | – | – |
| O=C(O)CN(CCN(CC(=O)O)CC(=O)O)CC(=O)O [EDETIC ACID] | – | – | 25 µM (≈ 7.31 µg/mL) | 1000 µM (≈ 292 µg/mL) | 2000 µM (≈ 584 µg/mL) | >2000 µM | MBEC (Staphylococcus aureus [7]): >2000 µM; MBEC [9]: >2000 µM; MBC (Staphylococcus aureus [10]): > 2000 µM |
| Oc1ccc(Br)c2nc3cc(Cl)ccc3nc12 | 25 µM (≈ 7.74 µg/mL) | 18.8 µM (≈ 5.82 µg/mL) | – | – | – | – | IC50 (HeLa): > 100 µM; MIC [15]: 6.25 µM (≈ 1.93 µg/mL) |
| CCOC(=O)c1ccc2nc3c(O)c(Br)cc(Br)c3nc2c1 | 2.35 µM (≈ 1 µg/mL) | – | – | – | – | – | – |
